Test results published in ChEMBL document CHEMBL1667733, “Cytotoxic amide alkaloids from Piper boehmeriaefolium” (J Nat Prod, 2011).
Converted amounts (≈) assume the structure as drawn. The source made the active and inactive calls. The rule behind the calls is not given here.

Tested on: HeLa
Experiment: Cytotoxicity against human HeLa cells after 72 hrs by MTT assay
Assay type: functional, cell-based
How it was run: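 HeLa cells in log-phase growth, harvested with 0.01% trypsin, seeded at 3.0 × 10^3 cells/well and grown overnight at 37 °C in humidified 5% CO2. Six concentrations (100.00, 33.33, 11.11, 3.70, 1.23, 0.41 µg/mL) added in triplicate. After 72 h at 37 °C, MTT added for 3 h more, supernatant removed, DMSO added. Absorbance read at 550 nm against 690 nm reference. Doxorubicin positive control.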

Row | SMILES | Activity | IC50 [µg/mL]
1 | CCCCC/C=C/C=C/C(=O)NCCc1ccc(O)c(OC)c1 | inactive | 
2 | COc1cc(CCC(=O)n2cccc2)cc(OC)c1OC | inactive | 
3 | O=C(CCCCCCC/C=C/c1ccc2c(c1)OCO2)N1CCCC1 |  | 2.67 (≈ 7.77 µM)
4 | O=C(CCCCCC/C=C/c1ccc2c(c1)OCO2)N1CCCC1 |  | 17.9 (≈ 54.5 µM)
5 | O=C(CC/C=C/CCCC/C=C/c1ccc2c(c1)OCO2)N1CCCC1 |  | 12.2 (≈ 34.3 µM)
6 | COc1cc(CCC(=O)n2cccc2)cc(OC)c1O | inactive | 
7 | CCCCC/C=C/C=C/C(=O)NCC[S+](C)[O-] (stereo not drawn) | inactive | 
8 | O=C(/C=C/CCCC/C=C/c1ccc2c(c1)OCO2)N1CCCC1 [BRACHYAMIDE B] |  | 15 (≈ 45.7 µM)
9 | COc1cccc2c1C(=O)c1c(O)c3c(c(O)c1C2=O)C[C@@](O)(C(=O)CO)C[C@@H]3O[C@H]1C[C@H](N)[C@H](O)[C@H](C)O1 [DOXORUBICIN] |  | 0.163 (≈ 0.3 µM)
10 | O=C(/C=C/C=C/CC/C=C/c1ccc2c(c1)OCO2)N1CCCC1 |  | 13.7 (≈ 42.2 µM)
11 | O=C(/C=C/C=C\CC/C=C/c1ccc2c(c1)OCO2)N1CCCC1 |  | 7.42 (≈ 22.8 µM)
12 | CCCCC/C=C/C=C/C=C/C(=O)N1CCCC1 | inactive | 
13 | O=C(/C=C/C=C/CCCC/C=C/c1ccc2c(c1)OCO2)N1CCCC1 |  | 11.6 (≈ 32.8 µM)
